Reference: article PMC3066299 (Bioorganic & medicinal chemistry, 2011)
pKi: −log10 of the molar value. Where two headings read alike, the source gives them in different places.

What was measured:
GHSR [1] = settings: read-out: GHSR binding affinity Ki; cited from earlier work
[2] = type: in vivo, CD1 mice; settings: for Brain regional distribution: i.v., mean ± SD (n=3)
How it was run: (§1)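 Male CD1 mice (23-28 g) received the radiotracer i.v. via a lateral tail vein: 0.1 mCi in 0.2 ml saline, specific radioactivity ~4000 mCi/µmol. Animals were killed by cervical dislocation at set times up to 90 min. Brain regions and body organs were removed, dissected on ice, weighed and gamma-counted alongside injectate standards. Uptake was expressed as %ID/g tissue.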

[3] = Baseline dissection study, whole body distribution of radioactivity in CD1 mice; type: in vivo; settings: mean ± SD (n=5)
How it was run: as §1

GHSR [4] = target: GHSR (Mus musculus, UniProt Q99P50); test: Blocking dissection studies in mice with GHSR antagonist 2; type: in vivo, CD1 mice; settings: for Whole body distribution: block with 2 (1 mg/kg), 90 min, mean ± SD (n=5), P>0.05 vs baseline
How it was run: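 Male CD1 mice were pretreated s.c. with a GHSR blocker at 1 mg/kg, or with vehicle (saline/alcohol 9:1, 0.1 mL). Fifteen minutes later they received radiotracer i.v. (0.1 mCi in 0.2 mL saline, ~4000 mCi/µmol). Tissues were harvested 90 min after tracer and counted for radioactivity. Groups were five animals each, baseline and blockade.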

[5] = Observation of pharmacological effects after tracer dose in CD1 mice; type: in vivo; settings: tracer dose approximately 0.5 nmol/kg, intravenously, CD1 mice (n=30)

Sequence of GHSR (Mus musculus, UniProt Q99P50) (Q99P50 whole entry): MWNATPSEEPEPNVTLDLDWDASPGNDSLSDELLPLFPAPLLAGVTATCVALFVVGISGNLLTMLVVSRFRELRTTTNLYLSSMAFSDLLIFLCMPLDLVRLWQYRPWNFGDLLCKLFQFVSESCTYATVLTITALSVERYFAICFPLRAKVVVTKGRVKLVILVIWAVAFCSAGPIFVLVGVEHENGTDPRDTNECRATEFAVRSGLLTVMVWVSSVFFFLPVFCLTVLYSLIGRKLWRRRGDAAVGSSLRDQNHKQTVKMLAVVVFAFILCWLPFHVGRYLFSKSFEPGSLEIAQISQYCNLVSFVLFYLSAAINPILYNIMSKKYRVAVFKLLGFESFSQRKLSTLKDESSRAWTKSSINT

SMILES: Cc1ccccc1-c1nc2ccc(Oc3ccc(F)cc3)cc2c(=O)n1CC1CCCN(C(C)C)C1 (stereo not drawn) [N-isopropyl derivative]
- pKi (GHSR [1]): 9.33

SMILES: Cc1ccccc1-c1nc2ccc(Oc3ccc(F)cc3)cc2c(=O)n1C[C@H]1CCCN([11CH3])C1 [[^11C]1, (S)-6-(4-fluorophenoxy)-3-((1-[^11C]methylpiperidin-3-yl)methyl)-2-o-tolylquinazolin-4(3H)-one]
- Brain regional distribution ([2]; Cerebellum, 10 min): 0.63±0.06 %injected dose /g tissue
- Brain regional distribution ([2]; Cerebellum, 30 min): 0.56±0.09 %injected dose /g tissue
- Brain regional distribution ([2]; Cerebellum, 60 min): 0.59±0.08 %injected dose /g tissue
- Brain regional distribution ([2]; Cerebellum, 90 min): 0.59±0.10 %injected dose /g tissue
- Brain regional distribution ([2]; Cortex, 10 min): 0.63±0.09 %injected dose /g tissue
- Brain regional distribution ([2]; Cortex, 30 min): 0.60±0.06 %injected dose /g tissue
- Brain regional distribution ([2]; Cortex, 60 min): 0.65±0.12 %injected dose /g tissue
- Brain regional distribution ([2]; Cortex, 90 min): 0.66±0.15 %injected dose /g tissue
- Brain regional distribution ([2]; Hippocampus, 10 min): 0.60±0.13 %injected dose /g tissue
- Brain regional distribution ([2]; Hippocampus, 30 min): 0.59±0.09 %injected dose /g tissue
- Brain regional distribution ([2]; Hippocampus, 60 min): 0.71±0.08 %injected dose /g tissue
- Brain regional distribution ([2]; Hippocampus, 90 min): 0.65±0.12 %injected dose /g tissue
- Brain regional distribution ([2]; Hypothalamus, 10 min): 0.56±0.08 %injected dose /g tissue
- Brain regional distribution ([2]; Hypothalamus, 30 min): 0.58±0.08 %injected dose /g tissue
- Brain regional distribution ([2]; Hypothalamus, 60 min): 0.74±0.12 %injected dose /g tissue
- Brain regional distribution ([2]; Hypothalamus, 90 min): 0.86±0.20 %injected dose /g tissue
- Brain regional distribution ([2]; Rest of brain, 10 min): 0.54±0.07 %injected dose /g tissue
- Brain regional distribution ([2]; Rest of brain, 30 min): 0.57±0.06 %injected dose /g tissue
- Brain regional distribution ([2]; Rest of brain, 60 min): 0.62±0.02 %injected dose /g tissue
- Brain regional distribution ([2]; Rest of brain, 90 min): 0.54±0.08 %injected dose /g tissue
- hypothalamus-to-cerebellum ratio ([2]; value reached over the 90 min observation period): 1.6
- Whole body distribution ([3]; Adrenals, 10 min): 15.57±1.76 %injected dose /g tissue
- Whole body distribution ([3]; Adrenals, 30 min): 10.77±2.65 %injected dose /g tissue
- Whole body distribution ([3]; Adrenals, 90 min): 7.87±1.22 %injected dose /g tissue
- Whole body distribution ([3]; Blood, 10 min): 2.14±0.13 %injected dose /g tissue
- Whole body distribution ([3]; Blood, 30 min): 1.87±0.31 %injected dose /g tissue
- Whole body distribution ([3]; Blood, 90 min): 2.01±0.29 %injected dose /g tissue
- Whole body distribution ([3]; Heart, 10 min): 5.11±0.30 %injected dose /g tissue
- Whole body distribution ([3]; Heart, 30 min): 3.91±0.55 %injected dose /g tissue
- Whole body distribution ([3]; Heart, 90 min): 2.94±0.33 %injected dose /g tissue
- Whole body distribution ([3]; Liver, 10 min): 18.63±1.29 %injected dose /g tissue
- Whole body distribution ([3]; Liver, 30 min): 14.60±1.89 %injected dose /g tissue
- Whole body distribution ([3]; Liver, 90 min): 13.46±0.97 %injected dose /g tissue
- Whole body distribution ([3]; Lung, 10 min): 26.44±1.32 %injected dose /g tissue
- Whole body distribution ([3]; Lung, 30 min): 24.02±8.55 %injected dose /g tissue
- Whole body distribution ([3]; Lung, 90 min): 14.74±3.46 %injected dose /g tissue
- Whole body distribution ([3]; Muscle, 10 min): 3.79±0.68 %injected dose /g tissue
- Whole body distribution ([3]; Muscle, 30 min): 3.02±0.45 %injected dose /g tissue
- Whole body distribution ([3]; Muscle, 90 min): 2.09±0.47 %injected dose /g tissue
- Whole body distribution ([3]; Testis, 10 min): 1.07±0.01 %injected dose /g tissue
- Whole body distribution ([3]; Testis, 30 min): 1.39±0.20 %injected dose /g tissue
- Whole body distribution ([3]; Testis, 90 min): 1.96±0.14 %injected dose /g tissue
- Whole body distribution (GHSR [4]; Adrenals): 10.02±1.80 %injected dose /g tissue
- Whole body distribution (GHSR [4]; Blood): 2.01±0.53 %injected dose /g tissue
- Whole body distribution (GHSR [4]; Heart): 3.74±0.57 %injected dose /g tissue
- Whole body distribution (GHSR [4]; Liver): 14.77±1.02 %injected dose /g tissue
- Whole body distribution (GHSR [4]; Lung): 16.28±3.65 %injected dose /g tissue
- Whole body distribution (GHSR [4]; Muscle): 2.22±0.79 %injected dose /g tissue
- Whole body distribution (GHSR [4]; Testis): 2.25±0.30 %injected dose /g tissue
- specific binding (GHSR [4]; cerebral distribution in CD1 mice): 38%
- observed pharmacological effects [5]: no observed pharmacological effects

SMILES: Cc1ccccc1-c1nc2ccc(Oc3ccc(F)cc3)cc2c(=O)n1C[C@H]1CCCNC1 [compound 2, (S)-6-(4-fluorophenoxy)-3-(piperidin-3-ylmethyl)-2-o-tolylquinazolin-4(3H)-one, reference compound]
- blockade of [11C]1 in the rest of the brain (GHSR [4]; blocking dose of 2 1 mg/kg s.c., 90 min after radioligand, P>0.05 (n=5)): minimal
- pKi (GHSR [1]): 9.05
